By IC50 is commonly meant the midpoint of a concentration-inhibition curve. Higher therefore signals lower potency. A word on the TGI: it is the reduction of tumour growth relative to the control group.

For series [1], the system named is Jurkat. In words: Cell cycle arrest in human Jurkat E6-1 cells assessed as accumulation at S phase at 19 uM after 24 hrs by FACS flow cytometry. The class given is functional. The method, boiled down:
(§1)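 Jurkat E6 cells grown in RPMI 1640 with 10% FBS at 37 °C, 5% CO2. Compounds were serially diluted in medium starting 50% above the M21 IC50. 4.0 × 10^5 cells were exposed for 24 h, then washed and spiked with chicken red blood cells as internal standard. Cells were fixed in ice-cold ethanol, stained with 1 μg/mL DAPI on ice for 1 h, and phase distribution was read by flow cytometry. The control was 0.5% DMSO.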

For series [2], the system named is Jurkat. In words: Cell cycle arrest in human Jurkat E6-1 cells assessed as accumulation at G2/M phase at 19 uM after 24 hrs by FACS flow cytometry. The class given is functional. The method in brief:
as §1
(In flow cytometry, cells or beads pass a laser one at a time.)

Series [3] concerns M21. In words: Cytotoxicity against human M21 cells after 48 hrs by SRB assay. Type of series: functional, cell-based. The conditions noted are these: M21, 48 h. The method, boiled down: (§2)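 NCI sulforhodamine B protocol. Cells were grown in high-glucose DMEM with 5% FBS and seeded per well at 4 × 10^3 (HT-29), 3.5 × 10^3 (M21) or 3 × 10^3 (MCF-7), then allowed 24 h to attach. Serial dilutions from 200 μM to 780 nM final were applied in DMSO <0.5% for 48 h. Cells were fixed with cold TCA (10% final) and stained with SRB, with absorbance read at 530–568 nm. Growth inhibition was computed against day-0 plates, giving the 50% inhibitory concentration. At least two experiments in triplicate, CV <10%.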
In general terms: The SRB assay estimates cell density from bound dye.

The subject of series [4] is Jurkat. In words: Cell cycle arrest in human Jurkat E6-1 cells assessed as accumulation at G0/G1 phase at 19 uM after 24 hrs by FACS flow cytometry. Type of series: functional. The method in brief: (§3)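 Jurkat E6 cells cultured in RPMI 1640 with 10% FBS at 37 °C, 5% CO2. Compounds serially diluted in medium, starting 50% above the M21 IC50. 4.0 × 10^5 cells were exposed for 24 h. Cells were washed with PBS, chicken red blood cells added as internal standard, and fixed in ice-cold EtOH. After 1 h on ice in PBS with 1 μg/mL DAPI, phase distribution was read by flow cytometry. DMSO-treated cells served as control.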

The subject of series [5] is Jurkat. In words: Cell cycle arrest in human Jurkat E6-1 cells assessed as accumulation at S phase at 23 uM after 24 hrs by FACS flow cytometry. The class given is functional. The method in brief:
as §1

For series [6], the system named is Jurkat. In words: Cell cycle arrest in human Jurkat E6-1 cells assessed as accumulation at G2/M phase at 23 uM after 24 hrs by FACS flow cytometry. The class given is functional. The method, boiled down: as §1
The test system of series [7] is HT-29. In words: Cytotoxicity against human HT-29 cells after 48 hrs by SRB assay. The class given is functional, cell-based. The conditions noted are these: HT-29, 48 h. The method, boiled down: as §2
The subject of series [8] is MCF7. In words: Cytotoxicity against human MCF7 cells after 48 hrs by SRB assay. The class given is functional, cell-based. As to conditions: MCF7, 48 h. The method in brief: as §2
Series [9] concerns Jurkat. In words: Cell cycle arrest in human Jurkat E6-1 cells assessed as accumulation at G0/G1 phase at 23 uM after 24 hrs by FACS flow cytometry. The class given is functional. The method, boiled down:
as §3

Series [10] deals with Jurkat. In words: Cell cycle arrest in human Jurkat E6-1 cells assessed as accumulation at S phase at 200 uM after 24 hrs by FACS flow cytometry. The class given is functional. The method, boiled down: as §1
Series [11] concerns Jurkat. In words: Cell cycle arrest in human Jurkat E6-1 cells assessed as accumulation at G2/M phase at 200 uM after 24 hrs by FACS flow cytometry. Type of series: functional. The method in brief:
as §1

In series [12] the test system is Jurkat. In words: Cell cycle arrest in human Jurkat E6-1 cells assessed as accumulation at G0/G1 phase at 200 uM after 24 hrs by FACS flow cytometry. The class given is functional. The method, boiled down: as §3
The subject of series [13] is Jurkat. In words: Cell cycle arrest in human Jurkat E6-1 cells assessed as accumulation at G0/G1 phase at 176 uM after 24 hrs by FACS flow cytometry. The class given is functional. The method in brief: as §3
Series [14] concerns Jurkat. In words: Cell cycle arrest in human Jurkat E6-1 cells assessed as accumulation at S phase at 176 uM after 24 hrs by FACS flow cytometry. Type of series: functional. The method, boiled down:
as §1

The test system of series [15] is Jurkat. In words: Cell cycle arrest in human Jurkat E6-1 cells assessed as accumulation at G2/M phase at 176 uM after 24 hrs by FACS flow cytometry. Type of series: functional. The method, boiled down: as §1
The subject of series [16] is Jurkat. In words: Cell cycle arrest in human Jurkat E6-1 cells assessed as accumulation at G0/G1 phase at 59 uM after 24 hrs by FACS flow cytometry. Type of series: functional. The method, boiled down:
as §3

Series [17] deals with Jurkat. In words: Cell cycle arrest in human Jurkat E6-1 cells assessed as accumulation at S phase at 59 uM after 24 hrs by FACS flow cytometry. Type of series: functional. The method, boiled down: (§4)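 Jurkat E6 T-lymphoblasts in RPMI 1640 with 10% FBS, 37 °C, 5% CO2. […] Chicken red blood cells were added as internal standard. Cells were fixed in ice-cold EtOH and stained with 1 μg/mL DAPI on ice for 1 h before flow cytometry of phase distribution. Vehicle control was 0.5% DMSO.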

Series [18] concerns Jurkat. In words: Cell cycle arrest in human Jurkat E6-1 cells assessed as accumulation at G2/M phase at 59 uM after 24 hrs by FACS flow cytometry. Type of series: functional. The method in brief: as §1
Series [19] concerns Jurkat. In words: Cell cycle arrest in human Jurkat E6-1 cells assessed as accumulation at G0/G1 phase at 3.5 uM after 24 hrs by FACS flow cytometry. Type of series: functional. The method in brief: as §3
For series [20], the system named is Jurkat. In words: Cell cycle arrest in human Jurkat E6-1 cells assessed as accumulation at S phase at 3.5 uM after 24 hrs by FACS flow cytometry. Type of series: functional. The method in brief:
as §4

Series [21] deals with Jurkat. In words: Cell cycle arrest in human Jurkat E6-1 cells assessed as accumulation at G2/M phase at 3.5 uM after 24 hrs by FACS flow cytometry. Type of series: functional. The method, boiled down: as §1
For series [22], the system named is Jurkat. In words: Cell cycle arrest in human Jurkat E6-1 cells assessed as accumulation at G0/G1 phase at 43 uM after 24 hrs by FACS flow cytometry. The class given is functional. The method in brief: as §3
Series [23] deals with Jurkat. In words: Cell cycle arrest in human Jurkat E6-1 cells assessed as accumulation at S phase at 43 uM after 24 hrs by FACS flow cytometry. The class given is functional. The method, boiled down:
as §4

Series [24] has as its system Jurkat. In words: Cell cycle arrest in human Jurkat E6-1 cells assessed as accumulation at G2/M phase at 43 uM after 24 hrs by FACS flow cytometry. The class given is functional. The method, boiled down: as §1
In series [25] the test system is Jurkat. In words: Cell cycle arrest in human Jurkat E6-1 cells assessed as accumulation at G0/G1 phase at 0.60 uM after 24 hrs by FACS flow cytometry. The class given is functional. The method, boiled down:
as §3

Series [26] concerns Jurkat. In words: Cell cycle arrest in human Jurkat E6-1 cells assessed as accumulation at S phase at 0.60 uM after 24 hrs by FACS flow cytometry. Type of series: functional. The method, boiled down:
as §1

Series [27] relates to Jurkat. In words: Cell cycle arrest in human Jurkat E6-1 cells assessed as accumulation at G2/M phase at 0.60 uM after 24 hrs by FACS flow cytometry. The class given is functional. The method, boiled down:
as §3

In series [28] the test system is M21. In words: Induction of DNA damage response in human M21 cells assessed as phosphorylation of H2AX into gammaH2AX at IC50 after 24 hrs by DAPI staining-based immunofluorescence assay. Type of series: functional, cell-based. The method, boiled down:
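M21 cells (1 × 10^5) on fibronectin-coated coverslips, grown 24 h, then exposed to agent for 24 h at 37 °C; 0.5% DMSO control. Fixed with 3.7% formaldehyde and permeabilized with 0.1% saponin/3% BSA. Probed with mouse anti-H2AX pS139 antibody for 2 h at room temperature. Nuclei counterstained with DAPI; nuclear γH2AX foci viewed by epifluorescence microscopy.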

The subject of series [29] is HT-1080. In words: Antitumor activity against human HT1080 cells xenografted in chicken chorioallantoic membrane assessed as inhibition of tumor growth at 30 ug per egg, iv administered on day 11 measured on day 17 by CAM assay. The class given is functional. The method, boiled down:
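HT-1080 fibrosarcoma cells (3.5 × 105/egg) were applied onto freshly exposed CAM of fertilized chicken eggs. On day 11, drug from a DMSO stock was diluted in Cremophor EL/99% ethanol/PBS (1/1/14 v/v) and 100 μL was injected into a vein under the CAM. Groups of 10–12 eggs were kept to day 17, embryos were euthanized at 4 °C for ≥4 h, and tumor wet weight was recorded.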

Series [30] can be described thus: Toxicity in fertilized chicken embryo assessed as mortality rate at 30 ug per egg, iv administered on day 11 measured on day 17 by CAM assay. Type of series: organism-based, Gallus gallus. The conditions noted are these: in vivo, read-out: Activity. The method, boiled down:
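Fertilized chicken eggs grafted on the CAM with HT-1080 cells (3.5 × 105/egg) received a 100 μL intravenous injection under the CAM on day 11. The drug was diluted in Cremophor EL/99% ethanol/PBS (1/1/14 v/v). Groups held 10–12 eggs and were incubated until day 17, when dead embryos and signs of toxicity were counted per group.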

The source made the active and inactive calls. The calls are words filed in the database; no cut-off is given here. Some results are limits rather than exact numbers.

`CCc1ccccc1OS(=O)(=O)c1cccc(NC(=O)NCCCCl)c1`: the Activity is given as 38% in series [1], 17% in series [2] and 45% in series [4]. Half-maximal inhibition in series [3] (IC50) required 24 µM.
As for `CN(C)c1ccc(OS(=O)(=O)c2ccc(NC(=O)NCCCl)cc2)cc1`, the Activity was determined as 40% in series [5], 9% in series [6] and 51% in series [9]. Besides, the IC50 in series [7] was determined as 39 µM; in series [3], 43 µM; in series [8], 58 µM.
`CCc1ccccc1NS(=O)(=O)c1cccc(NC(=O)NCCCCl)c1`: the Activity in [10] is listed as 35%; in series [11], 15%; in [12], 50%. For the same compound, the values for the IC50 in series [7], in [3] and in [8] were 96 µM, greater than 200 µM and 43 µM, respectively.
Consider `CCNC(=O)Nc1ccc(S(=O)(=O)Nc2ccccc2C)cc1`, for which the Activity came to 31% in series [13], 55% in [14] and 14% in [15]. Further, the IC50 in series [7], in series [3] and in [8] was greater than 200 µM each time.
Turning to `CCCc1ccccc1NS(=O)(=O)c1cccc(NC(=O)NCC)c1`, the results for the Activity in [5], in series [6] and in series [9] were 43%, 18% and 39%, respectively. For the same compound, the IC50 amounted to 41 µM in series [7], 60 µM in [3] and 40 µM in series [8].
As to `CCNC(=O)Nc1ccc(S(=O)(=O)Nc2ccccc2CC)cc1`, the Activity in series [16] was determined as 21%; in series [17], 41%; in series [18] it was 38%. For the same compound, the IC50 in series [3] turned out to be 90 µM.
As to `CCNC(=O)Nc1ccc(S(=O)(=O)Oc2ccc(O)cc2)cc1`, the Activity in series [19] is given as 21%; in series [20] it was 63%; in series [21] it was 16%. For the same compound, the IC50 in series [7] is 12 µM; in series [3], 4.3 µM; in series [8] it was 8 µM.
For the compound `CCNC(=O)Nc1cccc(S(=O)(=O)Nc2ccccc2CC)c1`, the values for the Activity in series [22], in series [23] and in series [24] were 40%, 41% and 19%, respectively. Moreover, the IC50 in series [7] was 15 µM; in series [3], greater than 100 µM; in [8], 48 µM.
On to `CCCc1ccccc1OS(=O)(=O)c1ccc(NC(=O)NCC)cc1`, for which the Activity in series [25] was 12%; in [26], 81%; in series [27], 7%. Moreover, the result in series [28] was Active. For the same compound, the TGI in series [29] worked out at 65%. Further, the mortality at 6 days in series [30] was found to be 10%. Besides, the IC50 turned out to be 2.4 µM in series [7], 0.8 µM in series [3] and 1.3 µM in series [8].

Values taken from ChEMBL document CHEMBL2163200, “Synthesis, biological evaluation, and structure-activity relationships of novel substituted N-phenyl ureidobenzenesulfonate derivatives blocking cell cycle progression in S-phase and inducing DNA double-strand breaks” (J Med Chem, 2012).
